Screening results as filed in PubChem BioAssay.
Hits are enriched below; roughly 3.3% of the tested compounds scored in any of these assays.
ABCB6 inh 2 – human ABCB6 transporter inhibition; Q9NP58; K562-ABCB6 porphyrin accumulation, flow cytometry, 1 h; hits give low values; fluorescence ratio to DMSO, % at 10 µM; 360,000 tested, 0.19% active; AID 602162;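 active = fluorescence ratio to DMSO below 75%, the collection mean minus 3 SD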;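 also: signal is porphyrin accumulated inside mitochondria; lower ratio means ABCB6 inhibition with less porphyrin fluorescence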
Target sequence (Q9NP58 whole entry, looked up): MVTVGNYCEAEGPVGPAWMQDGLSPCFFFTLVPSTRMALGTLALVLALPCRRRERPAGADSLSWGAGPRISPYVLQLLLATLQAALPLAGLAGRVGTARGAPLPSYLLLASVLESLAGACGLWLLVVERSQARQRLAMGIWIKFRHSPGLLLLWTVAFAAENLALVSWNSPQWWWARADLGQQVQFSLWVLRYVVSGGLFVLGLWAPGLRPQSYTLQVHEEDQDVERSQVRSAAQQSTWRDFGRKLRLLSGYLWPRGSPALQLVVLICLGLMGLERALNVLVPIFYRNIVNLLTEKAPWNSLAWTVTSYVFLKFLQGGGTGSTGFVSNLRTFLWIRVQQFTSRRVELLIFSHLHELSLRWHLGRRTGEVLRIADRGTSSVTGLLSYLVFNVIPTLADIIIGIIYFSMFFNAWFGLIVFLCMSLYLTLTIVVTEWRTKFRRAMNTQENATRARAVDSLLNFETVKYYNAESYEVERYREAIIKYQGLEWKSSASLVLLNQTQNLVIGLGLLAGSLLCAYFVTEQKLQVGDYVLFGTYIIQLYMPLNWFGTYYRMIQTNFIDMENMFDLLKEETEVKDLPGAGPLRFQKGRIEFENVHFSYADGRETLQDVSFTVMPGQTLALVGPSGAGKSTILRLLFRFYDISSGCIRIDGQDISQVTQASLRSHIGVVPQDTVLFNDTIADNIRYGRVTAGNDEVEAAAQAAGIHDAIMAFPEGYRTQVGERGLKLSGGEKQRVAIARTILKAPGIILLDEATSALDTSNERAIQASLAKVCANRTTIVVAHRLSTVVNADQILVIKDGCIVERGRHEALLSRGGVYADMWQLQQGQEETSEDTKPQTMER
STAT3 act – activators of IL-6 induced STAT3 signaling; U3A cells, IL-6 STAT3-luciferase reporter, luminescence; 100% = signal with IL-6 EC80 alone; activation (% of control), % at 5.6 µM; 190,000 tested, 0.91% active; AID 871;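 active = activation above the screen-wide mean of compound activation plus 3 SD, cut at about 130% in these data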
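system = STAT3-luciferase reporter U3A cells | reagent = IL-6 stimulus at 33 ng/mL final | timing = 1 h compound pre-exposure, 6 h IL-6 stimulation, 37 °C | measured by = luminescence | evaluation = % activation versus median of IL-6-stimulated wells | control set = IL-6-only wells as 100% reference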
FXN GAA850 act – increases GAA850 frataxin promoter reporter activity. HEK293 lucGAA850 FXN promoter luciferase reporter, 24 h; percent of 10 µM SAHA response. activation, % at 6 µM. 360,000 tested, 0.56% active;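 active = activation above the average of all compounds screened plus 3 SD, cutoff fixed separately per campaign, cut at about 7.5% in these data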
AHR activator – activates the human aryl hydrocarbon receptor. P35869. AID 2796. AHR-responsive luciferase reporter cells, luminescence. activation, % at 5 µM. 320,000 tested, 2.5% active; in the data active = activation above about 47%
Numbers stand for hits.

COc1ccc(OCC(=O)N2CCN(Cc3c[nH]c4ccccc34)CC2)cc1 was read as ABCB6 inh 2 inactive, STAT3 act 135 and FXN GAA850 act inactive.
O=C(COc1ccccc1)N1CCN(Cc2c[nH]c3ccccc23)CC1 was read as ABCB6 inh 2 inactive, STAT3 act inactive, FXN GAA850 act inactive and AHR activator inactive.
Cc1ccccc1-n1c(O)c(C=Nc2ccc(N(C)C)cc2)c(=O)[nH]c1=O was read as ABCB6 inh 2 inactive, STAT3 act inactive, FXN GAA850 act inactive and AHR activator 61.
`CC(N)Cc1c[nH]c2c1ccc1ccccc12` (stereo not drawn) gave ABCB6 inh 2 inactive, FXN GAA850 act inactive and AHR activator 49.
For COc1ccc(-n2c(C)nc3cc(C(=O)N4CCC5(CC4)OCCO5)ccc32)cc1 the results were ABCB6 inh 2 inactive, STAT3 act inactive, FXN GAA850 act inactive and AHR activator inactive.
`Cn1cccc1/C=C1/C(=O)NC(=O)N(Cc2ccc(F)cc2)C1=O` gave ABCB6 inh 2 inactive, FXN GAA850 act inactive and AHR activator inactive.
Screening Cn1cccc1/C=C1/C(=O)NC(=O)N(Cc2ccccc2)C1=O returned ABCB6 inh 2 inactive, STAT3 act 135, FXN GAA850 act inactive and AHR activator inactive.
For O=[N+]([O-])c1ccc(NCc2ccc(Cl)cc2)c2ccncc12 the results were ABCB6 inh 2 inactive, FXN GAA850 act inactive and AHR activator 65.
Screening CCCCn1c(=O)c(C(=O)Nc2ccccc2N)c(O)c2ccccc21 returned ABCB6 inh 2 inactive, FXN GAA850 act inactive and AHR activator 48.
N#C/C=C/C#N was read as ABCB6 inh 2 inactive, FXN GAA850 act inactive and AHR activator inactive.
Screening O=C1Nc2ccccc2Oc2ccccc21 returned ABCB6 inh 2 inactive and FXN GAA850 act inactive.
For CC1C=CCCC12C(=O)NC(=O)NC2=O (stereo not drawn) the results were ABCB6 inh 2 inactive and FXN GAA850 act inactive.
CC[C@H](C)[C@@H]1O[C@@]2(C=CC1C)CC1C[C@@H](CC=C(C)C(O[C@H]3CC(OC)C(O[C@H]4CC(OC)C(O)C(C)O4)C(C)O3)C(C)C=CC=C3CO[C@@H]4C(O)C(C)=C[C@@H](C(=O)O1)[C@]34O)O2 (stereo partly drawn) was read as AHR activator inactive.
Screening Cc1c2ccncc2c(C)c2c1[nH]c1ccccc12 returned ABCB6 inh 2 inactive, STAT3 act inactive, FXN GAA850 act inactive and AHR activator 67.
Screening COc1cc2c(c(OC)c1OC)-c1ccc(O)cc1[C@@H](NC(C)=O)CC2 returned ABCB6 inh 2 inactive, FXN GAA850 act inactive and AHR activator inactive.
Screening O=c1c2cc(Br)ccc2[nH]c(=S)n1-c1ccccc1 returned ABCB6 inh 2 inactive, STAT3 act inactive, FXN GAA850 act inactive and AHR activator 50.
Screening CC(C)(C)C(=O)C(Oc1ccc(Cl)cc1)n1cncn1 (stereo not drawn) returned ABCB6 inh 2 inactive and FXN GAA850 act inactive.
Screening C[C@H]1[C@@H](c2ccccc2)O[C@@H](c2ccccc2Br)N1C returned ABCB6 inh 2 inactive, FXN GAA850 act inactive and AHR activator inactive.
CC(=O)O[C@@H]1/C=C/[C@](C)(O)C[C@@H](C)C/C=C/[C@H]2[C@@H]3O[C@]3(C)[C@@H](C)[C@H]3[C@H](Cc4ccccc4)NC(=O)[C@@]312 was read as ABCB6 inh 2 inactive, FXN GAA850 act 18 and AHR activator inactive.
For C=C1C(=O)OC2CC3(C)OC3CCC(C)=CC(OC(C)=O)C12 (stereo not drawn) the results were ABCB6 inh 2 inactive and FXN GAA850 act inactive.
`Cc1nc2cc(C(=O)N3CCC4(CC3)OCCO4)ccc2n1-c1ccc(Br)cc1` gave ABCB6 inh 2 inactive, STAT3 act inactive, FXN GAA850 act inactive and AHR activator 56.
For CCOC(=O)c1c(C)n(Cc2ccco2)c2ccc(O)cc12 the results were ABCB6 inh 2 inactive, STAT3 act inactive, FXN GAA850 act inactive and AHR activator 47.
NCCc1nc2ccccc2s1 was read as ABCB6 inh 2 inactive, STAT3 act 133, FXN GAA850 act inactive and AHR activator inactive.
For c1ccc2c(c1)[nH]c1cnccc12 the results were ABCB6 inh 2 inactive, STAT3 act inactive, FXN GAA850 act inactive and AHR activator inactive.
Screening CCn1cc(C(=O)c2cccs2)c2ccccc21 returned ABCB6 inh 2 inactive, STAT3 act inactive, FXN GAA850 act inactive and AHR activator 49.
C=C1C(=O)OC2CC3(C)OC3C3OC3C3=CC(OC3=O)C12 (stereo not drawn) was read as ABCB6 inh 2 36 and FXN GAA850 act inactive.
